The target of series [1] is T1, Glucose-dependent insulinotropic receptor (Rattus norvegicus, UniProt Q7TQN8).
T1 sequence (Q7TQN8 whole entry): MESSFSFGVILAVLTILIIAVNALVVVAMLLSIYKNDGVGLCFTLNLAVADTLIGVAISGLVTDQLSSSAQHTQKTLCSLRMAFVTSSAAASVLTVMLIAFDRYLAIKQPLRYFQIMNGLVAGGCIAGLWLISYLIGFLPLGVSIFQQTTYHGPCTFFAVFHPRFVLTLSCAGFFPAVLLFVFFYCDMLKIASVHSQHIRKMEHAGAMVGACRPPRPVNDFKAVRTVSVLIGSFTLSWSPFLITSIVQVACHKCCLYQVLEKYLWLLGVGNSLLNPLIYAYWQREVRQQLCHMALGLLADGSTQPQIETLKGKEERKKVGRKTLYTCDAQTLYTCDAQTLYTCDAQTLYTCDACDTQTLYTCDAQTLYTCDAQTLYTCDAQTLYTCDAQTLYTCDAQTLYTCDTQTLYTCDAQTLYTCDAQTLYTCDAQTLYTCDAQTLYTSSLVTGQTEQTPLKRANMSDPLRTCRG
The series can be described thus: Agonist activity at rat GPR119 by HTRF cAMP assay. The series is classed as functional.

Series [2] concerns the target T2, Glucose-dependent insulinotropic receptor (Homo sapiens) (UniProt Q8TDV5).
T2 sequence (whole entry): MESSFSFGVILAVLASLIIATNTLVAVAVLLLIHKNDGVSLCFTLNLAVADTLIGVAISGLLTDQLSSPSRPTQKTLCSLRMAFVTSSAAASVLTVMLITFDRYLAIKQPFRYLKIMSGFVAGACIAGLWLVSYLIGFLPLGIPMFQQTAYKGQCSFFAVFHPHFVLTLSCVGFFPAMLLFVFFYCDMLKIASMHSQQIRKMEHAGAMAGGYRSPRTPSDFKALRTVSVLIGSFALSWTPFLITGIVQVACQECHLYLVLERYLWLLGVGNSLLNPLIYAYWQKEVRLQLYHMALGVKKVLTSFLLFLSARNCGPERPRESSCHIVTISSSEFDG
The series can be described thus: Agonist activity at human GPR119 by HTRF cAMP assay relative to AR231453. The class given is functional.

In series [3] the target is T3, Glucose-dependent insulinotropic receptor (Rattus norvegicus) (UniProt Q7TQN8).
T3 sequence (whole entry): T1 sequence (Q7TQN8 whole entry)
The series can be described thus: Agonist activity at rat GPR119 by HTRF cAMP assay relative to AR231453. The class given is functional. (TR-FRET usually uses a lanthanide donor and a delayed reading to cut background.)

The target in series [4] is T4, Glucose-dependent insulinotropic receptor (Homo sapiens, UniProt Q8TDV5).
T4 sequence (Q8TDV5 whole entry): T2 sequence (whole entry)
The series can be described thus: Agonist activity at human GPR119 by HTRF cAMP assay. The class given is functional.

Series [5] can be described thus: Half life in human liver microsomes. The class given is ADME. In general terms: Microsomes from liver hold many membrane-bound enzymes, among them those of drug oxidation.
The nature of series [6]: Half life in rat liver microsomes. The class given is ADME.
Series [7] is described as follows: Half life in mouse liver microsomes. The series is classed as ADME.
Series [8] deals with T4, Glucose-dependent insulinotropic receptor. The series can be described thus: Agonist activity at human GPR119 by serum shift assay. An outline of the steps:
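HTRF cAMP read-out with cells plated overnight; growth medium swapped for fetal bovine serum-containing medium. Compounds serially diluted in DMSO, then in PBS with IBMX and 0.1% BSA to 2× concentration (1% DMSO) before addition. Potency compared with and without serum.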

The term EC50 denotes the midpoint of the concentration-response curve. The Emax is the size of the effect at its maximum, as opposed to the concentration needed. For orientation: half-life means the time in which the quantity being followed falls by half.

Turning to `CC1(OC(=O)N2CCC(O[C@H]3CC[C@H](Oc4cnc(S(C)(=O)=O)cn4)CC3)CC2)CC1`, the EC50 is 138 nM in series [1] and 25.9 nM in series [4]. Moreover, the Emax in series [2] came out at 118%; in series [3], 123%.

Consider `C[C@H](CF)OC(=O)N1CCC(O[C@H]2CC[C@H](Oc3cnc(S(C)(=O)=O)cn3)CC2)CC1`, for which the EC50 in series [1] was 317 nM; in series [4] it was 36.8 nM. Besides, the Emax came out at 108% in series [2] and 115% in series [3].

Regarding `COc1c(Nc2ccc(S(C)(=O)=O)nc2C)ncnc1OC1CCN(C(=O)OC(C)C)CC1`, the values for the maximal effect (Emax) in series [2] and in series [3] were 75% and 89%, respectively.

On to `CC(C)OC(=O)N1CCC(O[C@H]2CC[C@H](Oc3cnc(S(C)(=O)=O)cn3)CC2)CC1`, for which the half-life in series [5], in series [6] and in series [7] was above 1 h each time. The EC50 in series [1] turned out to be 119 nM; in series [4], 13.7 nM; in series [8], 92.7 nM. Besides, the results for the maximum response (Emax) in series [2] and in series [3] were 110% and 120%, respectively.

For the compound `CCC(F)(F)C(=O)N1CCC(O[C@H]2CC[C@H](Oc3cnc(S(C)(=O)=O)cn3)CC2)CC1`, the results for the half-life in series [5], in series [6] and in series [7] were above 1 h, above 1 h and 0.05 h, respectively. For the same compound, the EC50 in series [1] came to 66.9 nM; in series [4], 5.3 nM; in series [8], 28.7 nM. Besides, the Emax in series [2] was 107%; in series [3], 126%.

As to `CS(=O)(=O)c1cnc(O[C@H]2CC[C@H](OC3CCN(C(=O)OC4CCOC4)CC3)CC2)cn1` (some centres undefined), the EC50 in series [1] was determined as 1500 nM; in series [4], 427 nM. In addition, the Emax in series [2] was found to be 105%; in series [3], 109%.

In the case of `CC(C)(C)OC(=O)N1CCC(O[C@H]2CC[C@H](Oc3ccc(S(C)(=O)=O)nn3)CC2)CC1`, the EC50 came to 1160 nM in series [1] and 651 nM in series [4]. Moreover, the Emax is 97% in series [2] and 86% in series [3].

On to `CC(C)OC(=O)N1CCC(O[C@H]2CC[C@H](Oc3ccc(S(C)(=O)=O)nc3)CC2)CC1`, for which the EC50 was 201 nM in series [1] and 13 nM in series [4]. The Emax in series [2] came to 101%; in series [3] it was 125%.

Take `CC(C)S(=O)(=O)c1cnc(O[C@H]2CC[C@H](OC3CCN(C(=O)OC(C)(C)C)CC3)CC2)cn1`: the EC50 was determined as 54 nM in series [1] and 18.5 nM in series [4]. The values for the maximum response (Emax) in series [2] and in series [3] were 109% and 128%, respectively.

Take `CS(=O)(=O)c1cnc(O[C@H]2CC[C@H](OC3CCN(C(=O)OC(CF)CF)CC3)CC2)cn1`: the half-life in series [5], in series [6] and in series [7] was above 1 h each time. Further, the EC50 came out at 467 nM in series [1] and 65.1 nM in series [4]. In addition, the Emax in series [2] came to 114%; in series [3], 128%.

With `C[C@@H](CF)OC(=O)N1CCC(O[C@H]2CC[C@H](Oc3cnc(S(C)(=O)=O)cn3)CC2)CC1`, the half-maximal effective concentration (EC50) in series [1] is 356 nM; in series [4] it was 31.1 nM. For the same compound, the Emax amounted to 105% in series [2] and 123% in series [3].

With `CS(=O)(=O)c1cnc(O[C@H]2CC[C@H](OC3CCN(CC4(F)CCCC4)CC3)CC2)cn1`, the EC50 came to 922 nM in series [1] and 101 nM in series [4]. In addition, the Emax in series [3] turned out to be 119%.

`CC(C)(C)OC(=O)N1CCC(O[C@H]2CC[C@H](Oc3cnc(C#N)cn3)CC2)CC1`: the EC50 in series [1] came out at 28.4 nM; in series [4] it was 8.3 nM; in series [8], 144 nM. Besides, the Emax amounted to 110% in series [2] and 100% in series [3].

On to `Cc1nc(S(C)(=O)=O)ccc1Oc1ncnc(OC2CCN(C(=O)OC3(C)CC3)CC2)c1F`, for which the Emax in series [2] came out at 94%; in series [3] it was 93%.

For `CS(=O)(=O)c1cnc(O[C@H]2CC[C@H](OC3CCN(CC4(C(F)(F)F)CCCC4)CC3)CC2)cn1`, the EC50 in series [1] turned out to be 101 nM; in series [4] it was 48.8 nM. In addition, the Emax in series [2] was determined as 37%; in series [3] it was 88%.

For `CC(C)(C)OC(=O)N1CCC(O[C@H]2CC[C@H](Oc3ccc(S(C)(=O)=O)cc3)CC2)CC1`, the EC50 in series [1] amounted to 94 nM; in series [4], 16.1 nM. Moreover, the figures for the Emax in series [2] and in series [3] were 115% and 120%, respectively.

Consider `Cc1nc(O[C@H]2CC[C@H](OC3CCN(C(=O)OC(C)(C)C)CC3)CC2)ccc1C(=O)N(C)C`, for which the half-maximal effective concentration (EC50) in series [1] came to 400 nM; in series [4], 262 nM. Moreover, the Emax stood at 121% in series [2] and 111% in series [3].

In series [4], `CC(C)(C)OC(=O)N1CCC(OC2CCC(Oc3ccc(S(C)(=O)=O)cc3)CC2)CC1` (mixture of isomers) came in with a half-maximal effective concentration (EC50) above 200 nM.

With `CS(=O)(=O)c1cnc(O[C@H]2CC[C@H](OC3CCN(CC(F)(F)F)CC3)CC2)cn1`, the EC50 in series [1] stood at 1960 nM; in series [4] it was 776 nM. Also, the figures for the Emax in series [2] and in series [3] were 91% and 105%, respectively.

Take `CS(=O)(=O)c1cnc(O[C@H]2CC[C@H](OC3CCN(C(=O)C4(C(F)(F)F)CCCC4)CC3)CC2)cn1`: the values for the EC50 in series [1] and in series [4] were 108 nM and 38.4 nM, respectively. Also, the Emax in series [2] is 95%; in series [3] it was 124%.

As for `CS(=O)(=O)c1cnc(O[C@H]2CC[C@H](OC3CCN(C(=O)Oc4ccccc4)CC3)CC2)cn1`, the EC50 in series [1] turned out to be 71.8 nM; in series [4] it was 9.6 nM. Further, the Emax in series [2] is 116%; in series [3] it was 104%.

In the case of `CC(C)(C)OC(=O)N1CCC(O[C@H]2CC[C@@H](Oc3ccc(S(C)(=O)=O)cc3)CC2)CC1`, the EC50 in series [1] was 1390 nM. The results for the Emax in series [2] and in series [3] were 120% and 121%, respectively.

As for `CC(C)(C)OC(=O)N1CCC(OC2CCCC(Oc3ccc(S(C)(=O)=O)cc3)C2)CC1` (mixture of isomers), the half-maximal effective concentration (EC50) in series [4] is above 100000 nM.

On to `CC(C)(C)OC(=O)N1CCC(O[C@H]2CC[C@H](Oc3ccc(S(C)(=O)=O)cc3F)CC2)CC1`, for which the figures for the 50% effective concentration (EC50) in series [1], in series [4] and in series [8] were 61 nM, 8.5 nM and 227 nM, respectively. The results for the Emax in series [2] and in series [3] were 113% and 119%, respectively.

As to `CC(C)(C)OC(=O)N1CCC(O[C@H]2CC[C@H](Oc3ccc(S(C)(=O)=O)c(F)c3)CC2)CC1`, the 50% effective concentration (EC50) turned out to be 167 nM in series [1] and 52 nM in series [4]. The Emax in series [2] was determined as 106%; in series [3], 109%.

Regarding `CC(C)(C)OC(=O)N1CCC(O[C@H]2CC[C@H](Oc3ccc(C#N)cc3)CC2)CC1`, the 50% effective concentration (EC50) worked out at 45 nM in series [1], 8.6 nM in series [4] and 334 nM in series [8]. Further, the Emax in series [2] stood at 116%; in series [3], 106%.

Turning to `CS(=O)(=O)c1cnc(O[C@H]2CC[C@H](OC3CCN(C(=O)C4(C(F)(F)F)CC4)CC3)CC2)cn1`, the values for the EC50 in series [1] and in series [4] were 1380 nM and 107 nM, respectively. Besides, the maximum response (Emax) was found to be 107% in series [2] and 140% in series [3].

Turning to `CS(=O)(=O)c1cnc(O[C@H]2CC[C@H](OC3CCN(CC4(C(F)(F)F)CC4)CC3)CC2)cn1`, the results for the half-life in series [5], in series [6] and in series [7] were 0.35 h, above 1 h and 0.617 h, respectively. The EC50 in series [1] worked out at 163 nM; in series [4], 62.6 nM. Besides, the values for the Emax in series [2] and in series [3] were 116% and 124%, respectively.

Regarding `CS(=O)(=O)c1cnc(O[C@H]2CC[C@H](OC3CCN(CC4(C(F)(F)F)CCC4)CC3)CC2)cn1`, the 50% effective concentration (EC50) in series [1] came to 80 nM; in series [4], 54.8 nM. Further, the Emax in series [2] amounted to 96%; in series [3] it was 99%.

On to `Cc1nc(S(C)(=O)=O)ccc1O[C@H]1CC[C@H](OC2CCN(C(=O)OC(C)C)CC2)CC1`, for which the EC50 in series [1] turned out to be 89 nM; in series [4], 11 nM. Further, the Emax was found to be 108% in series [2] and 114% in series [3].

For `CC(C)(C)OC(=O)N1CCC(O[C@H]2CC[C@H](Oc3ccc(S(C)(=O)=O)cn3)CC2)CC1`, the EC50 worked out at 110 nM in series [1] and 47 nM in series [4]. Also, the Emax in series [2] came to 111%; in series [3] it was 108%.

With `CC(C)(C)OC(=O)N1CCC(O[C@H]2CC[C@H](Oc3cnc(S(C)(=O)=O)cn3)CC2)CC1`, the EC50 turned out to be 64 nM in series [1], 5.9 nM in series [4] and 94 nM in series [8]. Also, the maximal effect (Emax) in series [2] and in series [3] was 110% throughout.
